From PubChem
HUVEC prolif 384: human endothelial cell proliferation inhibition; HUVEC proliferation, CellTiter-Glo luminescence, 72 h; active compounds read low; viability, % at 10 µM (by protocol); hit rate 1.1% among 86,000; AID 648;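 active = viability at or below 30%; inactive = viability above 30%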
HCT116 PTEN-null: growth suppressors of cells with PTEN tumor suppressor deletion. HCT116 PTEN-null viability, CellTiter-Glo, 60 h; active compounds read low. viability, % at 10 µM. hit rate 1.2% among 140,000. AID 827;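 active = viability at or below a set limit, 4 SD under the median of all tested compounds, cut at about 3.7% in these data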;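 note: PTEN knockout HCT116 line with beta catenin targeted HCT116 as companion control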
bCat KO growth: beta-catenin-lacking colon tumor cell growth suppression; HCT116 beta-catenin knockout viability, CellTiter-Glo, 60 h; active compounds read low; viability, % at 10 µM; hit rate 1.5% among 140,000;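 active = viability at or under a set limit, the compound median less 4 SD, cut at about 6% in these data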
Lung fibro prol: blocks proliferation of human lung fibroblasts; LL 47 human lung fibroblast viability, ATP luminescence; active compounds read low; hit rate 1.1% among 85,000; AID 719; viability, % at 10 µM;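 active = viability at or below 50% in the single dose screen; inactive = viability above 50%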;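 note: compound exposure lasted 72 h before the ATP readout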
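Assay system: human lung fibroblast line LL 47, low passage. Input: 1,150 fibroblasts seeded per well. Times: overnight cell rest, 72 h compound treatment at 37 °C. Evaluation: % viability of median cell-only signal. Technique: luminescent ATP detection, CellTiter-Glo. Control set: cell-only wells, no compound.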
H69AR inhibit: blocks growth of human H69AR lung tumor cells | H69AR lung tumor viability, ATP luminescence, 72 h; active compounds read low | hit rate 6% among 85,000 | viability, % at 10 µM | AID 598;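 active = viability at or below 40%; inactive = viability above 40%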;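 note: multidrug resistant small cell line overexpressing MRP-1 efflux transporter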
Large screens that a line does not name were inactive. The sample as a whole holds a higher share of hits than the screen did.

CCOC(=O)c1cc2sccc2n1CC(=O)Nc1ccc2c(c1)OCCO2	H69AR inhibit 38
CCOC(=O)C1=C(C)OC(N)=C(C#N)C1c1c(C)nn(-c2ccccc2)c1Cl (stereo not drawn)	none (no result: H69AR inhibit)
Cc1ccc(N2CCN(C(=O)c3ccccc3)CC2)c(C)c1	none
Cc1sc2nc3c4ccccc4c(NCc4ccco4)nn3c(=O)c2c1C	H69AR inhibit 34.0
CC(=O)NCCC(=O)Nc1cccc(S(=O)(=O)N(C)c2ccccc2)c1	none (no result: HUVEC prolif 384, Lung fibro prol, H69AR inhibit)
Cc1ccc(-c2cc(-c3ccc(F)cc3)c(C#N)c(N)n2)o1	none (no result: HUVEC prolif 384, Lung fibro prol, H69AR inhibit)
Cc1ccc(NS(=O)(=O)c2ccc3c(c2)c(=O)n(C)c(=O)n3C)cc1F	none
C[C@](N)(Cc1ccc(O)c(O)c1)C(=O)O	bCat KO growth 6.1
Cc1ccccc1NS(=O)(=O)c1ccc(F)cc1	none
CCCCc1nc2ccccc2c(=O)n1NC(=O)c1c(O)c2cccc3c2n(c1=O)CCC3	none (no result: HCT116 PTEN-null, bCat KO growth)
NC(=O)c1ccsc1NC(=O)CSc1nc2ccccc2c(=O)n1CCCO	none
c1ccc(-c2c(-c3ccccc3)n(Cc3ccco3)c3ncnc(NCCCn4ccnc4)c23)cc1	H69AR inhibit 9.1
Brc1ccc2ncnc(NCc3ccco3)c2c1	none
CCCCCn1c(=S)[nH]c2ncccc2c1=O	none
Oc1c(C(c2ccccc2)N2CCc3ccccc3C2)sc2ncnn12 (stereo not drawn)	none
O=C(/C(=C/c1ccc(Cl)cc1)c1nc2ccccc2[nH]1)c1cccs1	HCT116 PTEN-null 1.9, bCat KO growth 1.9 (no result: HUVEC prolif 384, Lung fibro prol, H69AR inhibit)
Cc1ccc(-n2nc(C)c(C3C(C#N)=C(N)OC4=C3C(=O)CC(C)(C)C4)c2Cl)cc1 (stereo not drawn)	H69AR inhibit 24 (no result: HCT116 PTEN-null, bCat KO growth)
CC(=O)c1ccc(NC(=O)CCn2c(=O)oc3ccccc32)cc1	none
COc1cccc(N2CCCn3c2nc2c3c(=O)n(CCN3CCOCC3)c(=O)n2C)c1	none
Cc1noc(C)c1CSc1nc2sc(C)c(C)c2c(=O)n1-c1ccccc1	none
CCOC(=O)Cc1cc(=O)n2[nH]c(-c3ccccc3)cc2n1	none
Cc1ccsc1C(=O)Nc1cc(C(C)(C)C)nn1-c1ccccc1	none (no result: HUVEC prolif 384, Lung fibro prol, H69AR inhibit)
COc1ccccc1NC(=O)c1oc2ccccc2c1NC(=O)c1cc(OC)c(OC)c(OC)c1	H69AR inhibit 22 (no result: HCT116 PTEN-null, bCat KO growth)
CCOC(=O)c1ccc(NC(=O)CCc2nc(-c3ccccc3)no2)cc1	none
COc1ccc(Nc2cnn(-c3nc4ccccc4s3)c(=O)c2Cl)cc1	bCat KO growth 5.1 (no result: HUVEC prolif 384, Lung fibro prol, H69AR inhibit)
CCOc1cc(CNCCO)cc(Br)c1OCc1ccc(Cl)cc1Cl	HCT116 PTEN-null 1.5, bCat KO growth 1.4 (no result: HUVEC prolif 384, Lung fibro prol, H69AR inhibit)
O=C(CSc1nc2ccc(NC(=O)CSc3nnnn3Cc3ccccc3)cc2s1)Nc1ccccc1	none
CCOC(=O)C(NC(=O)CCC(=O)Nc1ccc(S(N)(=O)=O)cc1)C(O)c1ccccc1 (stereo not drawn)	H69AR inhibit 31.6 (no result: Lung fibro prol)
CCCCCCc1nc2ccccc2c(=O)n1NC(=O)c1c(O)c2cccc3c2n(c1=O)CCC3	H69AR inhibit 24.8
C=CCNC(=O)CCCc1ccccc1	H69AR inhibit 1.4
O=C1CC(c2ccccc2)n2nc(NC(=O)c3ccccc3)nc2N1 (stereo not drawn)	none (no result: HUVEC prolif 384, Lung fibro prol, H69AR inhibit)
COc1cc(C(=O)Nc2ccc(N(C)C)cc2)cc(OC)c1OC	H69AR inhibit 33
CCC(=O)N1CCc2cc(S(=O)(=O)CCC(=O)Nc3nc(C)cs3)ccc21	H69AR inhibit 1.8
Cc1[nH]nc2c1C(c1ccsc1C)C(C#N)=C(N)O2 (stereo not drawn)	HCT116 PTEN-null 1.2 (no result: HUVEC prolif 384, Lung fibro prol, H69AR inhibit)
CC(=O)Nc1ccc2nc(-c3ccc(Br)o3)[nH]c2c1	none (no result: HUVEC prolif 384, Lung fibro prol, H69AR inhibit)
O=C(CN1CCC(n2nnc3cc(C(F)(F)F)ccc32)CC1)NCc1cccs1	none (no result: HUVEC prolif 384, Lung fibro prol, H69AR inhibit)
Cc1ccc(C(=O)CSc2nn3c(=O)c(C(C)(C)C)nnc3s2)cc1	none
O=C(c1ccc(Cl)cc1)c1c[nH]cc1-c1ccccc1	none
C=C(C)CNC(=S)NNC(=O)CCn1c2ccc(Cl)cc2c2cc(Cl)ccc21	HCT116 PTEN-null 3.5, bCat KO growth 2.7 (no result: HUVEC prolif 384, Lung fibro prol, H69AR inhibit)
O=C(NCCO)C(c1ccccc1)c1ccccc1	H69AR inhibit 36.1 (no result: Lung fibro prol)
CCc1ccc2c(c1)cc(CN(C(=S)Nc1ccc(Cl)cc1)C1CC1)c1nnnn12	none (no result: HUVEC prolif 384, Lung fibro prol, H69AR inhibit)
Cc1ccccc1C(=O)Nc1ccc(Br)c(C)n1	none
CCn1c2ccccc2c2cc(NC(=O)CSc3nnnn3-c3ccccc3)ccc21	H69AR inhibit 20
CCN1C/C(=C/c2cccc([N+](=O)[O-])c2)C(=O)/C(=C/c2cccc([N+](=O)[O-])c2)C1	HCT116 PTEN-null 1.6, bCat KO growth 1.7 (no result: HUVEC prolif 384, Lung fibro prol, H69AR inhibit)
COc1cc(OC)cc(-c2n[nH]c(=S)n2-c2cc(OC)ccc2OC)c1	H69AR inhibit 24
COc1cc(C2C=C(C34CC5CC(CC(C5)C3)C4)NC(=S)N2)cc(OC)c1OC (stereo not drawn)	none (no result: HUVEC prolif 384, Lung fibro prol, H69AR inhibit)
O=C(NCc1ccco1)c1cnn2c(C(F)(F)F)cc(-c3cccs3)nc12	H69AR inhibit 7.1
C=CCNC(=O)c1onc(CSc2cccc(OCC)c2)c1C(=O)O	none (no result: HUVEC prolif 384, Lung fibro prol, H69AR inhibit)
CC(C)(C)c1ccc(COn2c(=O)c(-c3ccco3)[n+]([O-])c3ccccc32)cc1	H69AR inhibit 34
Cc1onc(-c2ccccc2)c1C(=O)N/N=C/c1cccc(O)c1	none (no result: HUVEC prolif 384, Lung fibro prol, H69AR inhibit)
CN(C)C(=O)COc1ccc(Br)cc1	none (no result: HUVEC prolif 384, Lung fibro prol, H69AR inhibit)
Cc1nc2sccn2c1-c1csc(NCc2ccccc2)n1	none
Cc1nc2nc(C)c(CCC(=O)NC(C)c3ccc4c(c3)OCCO4)c(C)n2n1 (stereo not drawn)	none
COc1ccc(Nc2nc(CC(C)=O)ns2)cc1OC	none
O=C1NN(c2ccc(Cl)c(Cl)c2)C(=O)/C1=C/c1cccc(OC(=O)c2cccs2)c1	H69AR inhibit 5.4
Cc1cc(C(=O)Nc2nc3ccc(S(C)(=O)=O)cc3s2)c(C)o1	Lung fibro prol 46
CCCC(=O)Nc1ccc(Nc2ccccc2)cc1	none (no result: HUVEC prolif 384, Lung fibro prol, H69AR inhibit)
Cc1nn(Cc2c(Cl)cccc2Cl)c(Cl)c1/C=C/C(=O)OCC(=O)NCC(F)(F)F	bCat KO growth 4.2 (no result: HUVEC prolif 384, Lung fibro prol, H69AR inhibit)
CC(=O)C1C(c2ccccc2)c2c(n[nH]c2C)CC1(C)O (stereo not drawn)	none
COc1cc(/C=N/N=C(/N)c2nonc2N)cc(Br)c1OCc1cccc(C)c1	HUVEC prolif 384 30
CCOC(=O)Nc1ccc2c(c1)N(C(=O)CCN(C)C)c1ccccc1S2	none (no result: HUVEC prolif 384, Lung fibro prol, H69AR inhibit)
O=C(CSCc1ccc([N+](=O)[O-])cc1)NC1CC2CCC1C2 (stereo not drawn)	none (no result: HUVEC prolif 384, Lung fibro prol, H69AR inhibit)
